Results taken from ChEMBL document CHEMBL1148410, “Antitumor agents. 3. Design, synthesis, and biological evaluation of new pyridoisoquinolindione and dihydrothienoquinolindione derivatives with potent cytotoxic activity” (J Med Chem, 2004).
*1 amine or outer side, *2 acyl side, *3 side chain or, on linkers, in order; H or OH if unused. Where a SMILES comes first, the peptide text is derived from it. Bridges are numbered along the chain shown (N, C = ends). Roman numbers before positions name the chains, in order. [ ]: non-standard residue; d: D form. Actinocin(1to9) = Cc1c2oc3c(C)ccc(C(=O)[*:2])c3nc-2c(C(=O)[*:1])c(N)c1=O; NMeV = CN[C@H](C(=O)O)C(C)C; Sar = CNCC(=O)O

Assays:
MCF7 = experiment: Concentration required to reduce proliferation of human breast adenocarcinoma (MCF-7) cell line by 50% as determined by the MTT method; assay type: functional, cell-based
Summary of the method: (§1)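 Solid-tumour-derived cells (and fibroblasts) were seeded in exponential growth at 5×10^4 cells/mL and allowed to adhere for 16 h before serial drug dilutions were added (DMSO stock 200 μM, diluted in medium). MTT viability was read 4 days later. Untreated controls went through at least three rounds of multiplication. IC50 came from linear regression of % growth versus untreated control, mean of three independent determinations.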

SK-MES-1 = experiment: Concentration required to reduce proliferation of human lung squamous carcinoma (SKMES-1) cell line by 50% as determined by the MTT method; assay type: functional, cell-based; summary of the method: as §1
DU-145 = experiment: Concentration required to reduce proliferation of human prostate carcinoma (DU-145) cell line by 50% as determined by the MTT method; assay type: functional, cell-based; summary of the method: as §1
SK-MEL-28 = experiment: Concentration required to reduce proliferation of human melanoma (SKMEL-28) cell line by 50% as determined by the MTT method; assay type: functional, cell-based; summary of the method: as §1
HepG2 = experiment: Concentration required to reduce proliferation of human hepatocellular carcinoma (HepG-2) cell line by 50% as determined by the MTT method; assay type: functional, cell-based; summary of the method: as §1
MT4 = experiment: Concentration required to reduce proliferation of CD4+ human acute T-lymphoblastic leukemia (MT-4) cell line by 50% as determined by the MTT method; assay type: functional, cell-based
Summary of the method: (§2)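 Leukemia/lymphoma cells grown in RPMI 1640 with 10% FCS, 37 °C, humidified 5% CO2. Compounds were dissolved in DMSO (200 μM initial) and serially diluted in medium. Exponentially growing cells were resuspended at 1×10^5 cells/mL with the drug dilutions. Viability was read by MTT after 96 h at 37 °C. Growth was taken as % of untreated controls, and IC50 came from linear regression. Values are the mean of three independent determinations.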

CCRF-SB = experiment: Concentration required to reduce proliferation of human acute B-lymphoblastic (CCRF-SB) cell line by 50% as determined by the MTT method; assay type: functional, cell-based; summary of the method: as §2
CCRF-CEM = experiment: Concentration required to reduce proliferation of CD4+ human acuteT-lymphoblastic leukemia (CCRF-CEM) cell line by 50% as determined by the MTT method; assay type: functional, cell-based; summary of the method: as §2
WIL2-NS = experiment: Concentration required to reduce proliferation of human splenic B-lymphoblastoid (Wil2-NS) cell line by 50% as determined by the MTT method; assay type: functional, cell-based; summary of the method: as §2
CRL-7065 cell line = experiment: Concentration required to reduce proliferation of human foreskin fibroblasts (CRL7065) cell line by 50% as determined by the MTT method; assay type: functional, cell-based; summary of the method: as §1
KB [1] = experiment: Concentration required to reduce proliferation of KB subclones passaged in the presence of doxorubicin 0.09 uM (KBMDR) cell line by 50% as determined by the MTT method; assay type: functional, cell-based; conditions: Homo sapiens
Summary of the method: (§3)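 Adherent cultures were seeded at 5×10^4 cells/mL, attached for 16 h, then exposed to serial drug dilutions. MTT viability was read after 4 days, with controls completing at least three doublings. IC50 came from linear regression, mean ±SD of three independent determinations.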

KB [2] = experiment: Concentration required to reduce proliferation of KB subclones passaged in the presence of vincristine 0.02 uM (KBV20C) cell line by 50% as determined by the MTT method; conditions: Homo sapiens
KB [3] = experiment: Concentration required to reduce proliferation of KB human nasopharyngeal carcinoma (KBWT) cell line by 50% as determined by the MTT method; assay type: functional, cell-based; summary of the method: as §3
KB [4] = experiment: Concentration required to reduce proliferation of KB subclones passaged in the presence of etoposide 7 uM (KB7D) cell line by 50% as determined by the MTT method; assay type: functional, cell-based; conditions: Homo sapiens; summary of the method: as §3

Row | Compound | IC50 (MCF7) | IC50 (SK-MES-1) | IC50 (DU-145) | IC50 (SK-MEL-28) | IC50 (HepG2) | IC50 (MT4) | IC50 (CCRF-SB) | IC50 (CCRF-CEM) | IC50 (WIL2-NS) | IC50 (CRL-7065 cell line) | IC50 (KB [1]) | IC50 (KB [2]) | IC50 (KB [3]) | IC50 (KB [4])
1 | CCOC(=O)C1=CC2C(=O)c3cccnc3C(=O)C2C(c2ccc(C)cc2)=N1 (configuration not stated) | 1600 nM | 1200 nM | 1900 nM | 1300 nM | 1900 nM | 1000 nM | 1000 nM | 1000 nM | 2500 nM | – | – | – | – | –
2 | CCOC(=O)C1(N)CSC2=C1C(=O)c1cccnc1C2=O (configuration not stated) | 500 nM | 900 nM | 1200 nM | 1100 nM | 500 nM | 500 nM | 600 nM | 2000 nM | 3100 nM | 1700 nM | – | – | – | –
3 | CCOC(=O)C1=CC2C(=O)c3ncccc3C(=O)C2C(c2ccc(OC)cc2)=N1 (configuration not stated) | 1500 nM | 1600 nM | 1500 nM | 300 nM | 1000 nM | 400 nM | 100 nM | 100 nM | 90 nM | – | – | – | – | –
4 | CCOC(=O)C1=CC2C(=O)c3ncccc3C(=O)C2C(c2ccc(Cl)cc2)=N1 (configuration not stated) | 300 nM | 50 nM | 30 nM | 200 nM | 400 nM | 6 nM | 7 nM | 150 nM | 10 nM | 40 nM | – | – | – | –
5 | CCOC(=O)C1=CC2C(=O)c3ncccc3C(=O)C2C(c2ccccc2)=N1 (configuration not stated) | 500 nM | 500 nM | 1500 nM | 800 nM | 2000 nM | 15 nM | 10 nM | 200 nM | 20 nM | – | – | – | – | –
6 | CCOC(=O)C1=CC2C(=O)c3ncccc3C(=O)C2C(c2ccc(Br)cc2)=N1 (configuration not stated) | 200 nM | 90 nM | 50 nM | 200 nM | 300 nM | 10 nM | 10 nM | 200 nM | 20 nM | 50 nM | – | – | – | –
7 | CCOC(=O)C1=CC2C(=O)c3cccnc3C(=O)C2C(c2ccc([N+](=O)[O-])cc2)=N1 (configuration not stated) | 200 nM | 80 nM | 100 nM | 200 nM | 500 nM | 10 nM | 15 nM | 230 nM | 30 nM | – | – | – | – | –
8 | Cc1c2oc3c(C)ccc(C(=O)N[C@@H]4C(=O)N[C@H](C(C)C)C(=O)N5CCC[C@H]5C(=O)N(C)CC(=O)N(C)[C@@H](C(C)C)C(=O)O[C@@H]4C)c3nc-2c(C(=O)N[C@@H]2C(=O)N[C@H](C(C)C)C(=O)N3CCC[C@H]3C(=O)N(C)CC(=O)N(C)[C@@H](C(C)C)C(=O)O[C@@H]2C)c(N)c1=O [DACTINOMYCIN] (I: T[dV]P[Sar][NMeV] / II: T[dV]P[Sar][NMeV]; ester I:1-I:C, II:1-II:C; linker I:N-II:N via Actinocin(1to9)) | – | – | – | – | – | – | – | – | – | – | 200 nM | 50 nM | 4 nM | 200 nM
9 | COc1cc([C@@H]2c3cc4c(cc3[C@@H](O[C@@H]3O[C@@H]5CO[C@@H](C)O[C@H]5[C@H](O)[C@H]3O)[C@H]3COC(=O)[C@H]23)OCO4)cc(OC)c1O [ETOPOSIDE] | – | – | – | – | – | – | – | – | – | – | > 20000 nM | 2400 nM | 800 nM | > 20000 nM
10 | CC[C@]1(O)C[C@H]2CN(CCc3c([nH]c4ccccc34)[C@@](C(=O)OC)(c3cc4c(cc3OC)N(C=O)[C@H]3[C@@](O)(C(=O)OC)[C@H](OC(C)=O)[C@]5(CC)C=CCN6CC[C@]43[C@@H]65)C2)C1 [VINCRISTINE] | – | – | – | – | – | – | – | – | – | – | 1000 nM | 200 nM | 4 nM | –
